Activity calls are given as the source filed them. No cut-off for these calls is given here.

This is an account of results in ChEMBL document CHEMBL4477204, “Tetrahydroisoquinoline-Derived Urea and 2,5-Diketopiperazine Derivatives as Selective Antagonists of the Transient Receptor Potential Melastatin 8 (TRPM8) Channel Receptor and Antiprostate Cancer Agents” (J Med Chem, 2016).

For the first data set, the target named is T1, Transient receptor potential cation channel subfamily M member 8 (Rattus norvegicus, UniProt Q8R455). The data set can be described thus: Antagonist activity at recombinant rat TRPM8 expressed in HEK293 cells assessed as inhibition of icilin-induced intracellular calcium accumulation preincubated for 5 mins followed by icilin addition by Fluo-4-AM probe-based spectrofluorimetric assay. It counts as cell-based.
T1 sequence (Q8R455 whole entry): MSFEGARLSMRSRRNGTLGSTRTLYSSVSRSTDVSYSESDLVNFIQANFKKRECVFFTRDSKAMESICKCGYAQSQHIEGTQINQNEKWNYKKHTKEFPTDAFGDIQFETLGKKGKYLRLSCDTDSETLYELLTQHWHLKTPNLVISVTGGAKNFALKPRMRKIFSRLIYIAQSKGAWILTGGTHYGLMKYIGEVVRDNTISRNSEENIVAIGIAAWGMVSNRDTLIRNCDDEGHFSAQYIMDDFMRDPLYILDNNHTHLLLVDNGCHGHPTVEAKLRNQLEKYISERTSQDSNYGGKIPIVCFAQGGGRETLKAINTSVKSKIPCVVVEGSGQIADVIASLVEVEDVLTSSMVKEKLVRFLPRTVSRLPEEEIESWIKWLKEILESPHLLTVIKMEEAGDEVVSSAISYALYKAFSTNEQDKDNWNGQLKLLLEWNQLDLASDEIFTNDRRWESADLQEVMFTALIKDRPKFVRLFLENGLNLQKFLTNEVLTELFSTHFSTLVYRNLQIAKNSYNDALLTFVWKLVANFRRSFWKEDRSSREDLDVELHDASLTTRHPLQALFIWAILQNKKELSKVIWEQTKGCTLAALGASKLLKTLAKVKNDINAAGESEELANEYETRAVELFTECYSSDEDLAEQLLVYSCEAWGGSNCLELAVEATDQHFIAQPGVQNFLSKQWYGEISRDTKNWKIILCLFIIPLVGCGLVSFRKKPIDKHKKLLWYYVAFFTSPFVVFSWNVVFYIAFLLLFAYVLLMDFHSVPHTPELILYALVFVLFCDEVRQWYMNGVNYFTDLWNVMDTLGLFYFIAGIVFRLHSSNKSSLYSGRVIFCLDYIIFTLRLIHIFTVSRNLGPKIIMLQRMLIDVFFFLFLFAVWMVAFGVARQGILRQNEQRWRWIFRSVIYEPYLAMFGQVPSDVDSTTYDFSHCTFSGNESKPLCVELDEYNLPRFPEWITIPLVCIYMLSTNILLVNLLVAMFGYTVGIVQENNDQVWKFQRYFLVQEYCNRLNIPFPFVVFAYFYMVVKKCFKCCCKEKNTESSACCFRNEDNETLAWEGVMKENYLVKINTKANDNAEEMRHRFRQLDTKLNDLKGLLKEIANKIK
Details: not given
In short, it runs like this: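 HEK-293 cells stably expressing the listed TRP channel (human TRPV1; rat TRPM8, TRPA1, TRPV2, TRPV3 or TRPV4) were Fluo-4-AM loaded (4 µM, 1 h, 25 °C) and suspended in Tyrode's buffer pH 7.4. Compound was added 5 min before agonist: icilin 0.25 µM (TRPM8), capsaicin 0.1 µM (TRPV1), AITC 100 µM (TRPA1), LPC 3 µM (TRPV2), thymol 100 µM (TRPV3), 4α-PDD 1 µM (TRPV4). Agonist alone was taken as 100%. IC50 from sigmoidal fit, at least triplicate.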
Usually IC50 stands for the midpoint of a concentration-inhibition curve. On to `COc1cc2c(cc1OC)[C@H](c1ccc3ccccc3c1)N(C(=O)N1CCc3cc(OC)c(OC)cc3[C@@H]1c1ccc3ccccc3c1)CC2` (racemic), for which the IC50 was more than 50 µM.

As to `COc1cc2c(cc1OC)C(c1ccc([N+](=O)[O-])cc1[N+](=O)[O-])NCC2` (racemic), the IC50 is more than 50 µM.

`COc1cc2c(cc1OC)[C@H](c1ccc([N+](=O)[O-])cc1[N+](=O)[O-])N(C(=O)N1CCc3cc(OC)c(OC)cc3[C@@H]1c1ccc([N+](=O)[O-])cc1[N+](=O)[O-])CC2` (racemic): the IC50 is more than 50 µM.

Turning to `CCC[C@H]1c2cc(OC)c(OC)cc2CCN1C(=O)N1CCc2cc(OC)c(OC)cc2[C@@H]1CCC` (racemic), the half-maximal inhibitory concentration (IC50) stood at 8.5 µM.

Consider `COc1cc2c(cc1OC)C(c1cccc(-c3cccc([N+](=O)[O-])c3)n1)NCC2` (racemic), for which the concentration for half-maximal inhibition (IC50) is more than 50 µM.

Turning to `COc1cc2c(cc1OC)[C@H](c1ccc(Oc3ccc([N+](=O)[O-])cc3)cc1)N(C(=O)N1CCc3cc(OC)c(OC)cc3[C@@H]1c1ccc(Oc3ccc([N+](=O)[O-])cc3)cc1)CC2` (racemic), the IC50 was more than 50 µM.

On to `COc1cc2c(cc1OC)[C@H](c1ccc(C(F)(F)F)cc1)N(C(=O)N1CCc3cc(OC)c(OC)cc3[C@@H]1c1ccc(C(F)(F)F)cc1)CC2` (racemic), for which the IC50 was 0.18 µM.

As for `COc1ccc(OC)c(C[C@@H]2NC(=O)[C@@H]3Cc4c(OC)ccc(OC)c4[C@@H](/C=C/c4ccccc4)N3C2=O)c1` (racemic), the IC50 amounted to 30.6 µM.

With `COc1cc2c(cc1OC)[C@H](c1ccc(Br)cc1)N(C(=O)N1CCc3cc(OC)c(OC)cc3[C@@H]1c1ccc(Br)cc1)CC2` (racemic), the half-inhibitory concentration (IC50) worked out at 2.2 µM.

On to `COc1cc2c(cc1OC)[C@H](c1ccccc1Cl)N(C(=O)N1CCc3cc(OC)c(OC)cc3[C@@H]1c1ccccc1Cl)CC2` (racemic), for which the IC50 was 19.8 µM.

For `COc1ccc(CCNC(=O)N2CCc3cc(OC)c(OC)cc3C2c2ccccc2Cl)cc1OC` (racemic), the IC50 was 46.1 µM.

As to `COc1cc2c(cc1OC)[C@H](c1cccc(-c3cccc([N+](=O)[O-])c3)n1)N(C(=O)N1CCc3cc(OC)c(OC)cc3[C@@H]1c1cccc(-c3cccc([N+](=O)[O-])c3)n1)CC2` (racemic), the IC50 is 43.7 µM.

As to `COc1cc2c(cc1OC)[C@H](c1cccc([N+](=O)[O-])c1)N(C(=O)N1CCc3cc(OC)c(OC)cc3[C@@H]1c1cccc([N+](=O)[O-])c1)CC2` (racemic), the IC50 amounted to 44.4 µM.

Regarding `COc1cc2c(cc1OC)[C@H](c1ccc([N+](=O)[O-])cc1)N(C(=O)N1CCc3cc(OC)c(OC)cc3[C@@H]1c1ccc([N+](=O)[O-])cc1)CC2` (racemic), the IC50 is more than 50 µM.

As to `COc1cc(C[C@@H]2NC(=O)[C@@H]3Cc4c(OC)c(C)c(OC)c(OC)c4[C@H](/C=C/c4ccccc4)N3C2=O)c(OC)c(C)c1OC` (racemic), the IC50 came out at 3.2 µM.

Regarding `COc1cc(C[C@@H]2NC(=O)[C@H](Cc3cc(OC)c(OC)c(C)c3OC)NC2=O)c(OC)c(C)c1OC` (racemic), the IC50 was more than 50 µM.

Turning to `COc1c(C)c(OC)c(OC)c2c1C[C@H]1C(=O)N3[C@@H](Cc4c(OC)c(C)c(OC)c(OC)c4[C@@H]3/C=C/c3ccccc3)C(=O)N1[C@H]2/C=C/c1ccccc1` (racemic), the IC50 was 8.8 µM.

Regarding `COc1cc2c(cc1OC)C(c1ccc(Cl)cc1)NCC2` (racemic), the IC50 is more than 50 µM.

In another data set the target is T1, Transient receptor potential cation channel subfamily M member 8. The data set can be described thus: Agonist activity at recombinant rat TRPM8 expressed in HEK293 cells assessed as increase in intracellular calcium accumulation by Fluo-4-AM probe-based spectrofluorimetric assay. It counts as cell-based. The following applies: hek293. In short, it runs like this:
(§1)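 HEK-293 cells stably expressing rat TRPM8 were loaded with Fluo-4-AM (4 µM, 0.02% Pluronic F-127) for 1 h at 25 °C in serum-free EMEM. They were then washed and suspended in Tyrode's buffer pH 7.4 in a stirred cuvette. [Ca2+]i fluorescence (ex 488/em 516 nm) was read before and after compound addition. Wild-type HEK-293 response was subtracted. Efficacy is expressed versus 4 µM ionomycin; EC50 comes from a sigmoidal fit.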
Background: Calcium flux is commonly read through the fluorescence of an indicator in the cells.
For orientation: EC50 means the concentration needed to bring the measured effect to its halfway point. Take `COc1cc2c(cc1OC)[C@H](c1ccc3ccccc3c1)N(C(=O)N1CCc3cc(OC)c(OC)cc3[C@@H]1c1ccc3ccccc3c1)CC2` (racemic): the EC50 entry is reported as “Not Active”.

Take `COc1cc2c(cc1OC)C(c1ccc([N+](=O)[O-])cc1[N+](=O)[O-])NCC2` (racemic): the EC50 result is on record as “Not Active”.

As for `COc1cc2c(cc1OC)[C@H](c1ccc([N+](=O)[O-])cc1[N+](=O)[O-])N(C(=O)N1CCc3cc(OC)c(OC)cc3[C@@H]1c1ccc([N+](=O)[O-])cc1[N+](=O)[O-])CC2` (racemic), the EC50 result is “Not Active”.

In the case of `CCC[C@H]1c2cc(OC)c(OC)cc2CCN1C(=O)N1CCc2cc(OC)c(OC)cc2[C@@H]1CCC` (racemic), the EC50 result is on record as “Not Active”.

For `COc1cc2c(cc1OC)C(c1cccc(-c3cccc([N+](=O)[O-])c3)n1)NCC2` (racemic), the EC50 entry was “Not Active”.

With `COc1cc2c(cc1OC)[C@H](c1ccc(Oc3ccc([N+](=O)[O-])cc3)cc1)N(C(=O)N1CCc3cc(OC)c(OC)cc3[C@@H]1c1ccc(Oc3ccc([N+](=O)[O-])cc3)cc1)CC2` (racemic), the EC50 result was “Not Active”.

Take `COc1cc2c(cc1OC)[C@H](c1ccc(C(F)(F)F)cc1)N(C(=O)N1CCc3cc(OC)c(OC)cc3[C@@H]1c1ccc(C(F)(F)F)cc1)CC2` (racemic): the EC50 entry is recorded as “Not Active”.

Regarding `COc1ccc(OC)c(C[C@@H]2NC(=O)[C@@H]3Cc4c(OC)ccc(OC)c4[C@@H](/C=C/c4ccccc4)N3C2=O)c1` (racemic), the EC50 entry is given as “Not Active”.

As to `COc1cc2c(cc1OC)[C@H](c1ccc(Br)cc1)N(C(=O)N1CCc3cc(OC)c(OC)cc3[C@@H]1c1ccc(Br)cc1)CC2` (racemic), the EC50 result is given as “Not Active”.

Turning to `COc1cc2c(cc1OC)[C@H](c1ccccc1Cl)N(C(=O)N1CCc3cc(OC)c(OC)cc3[C@@H]1c1ccccc1Cl)CC2` (racemic), the EC50 result is given as “Not Active”.

For `COc1ccc(CCNC(=O)N2CCc3cc(OC)c(OC)cc3C2c2ccccc2Cl)cc1OC` (racemic), the EC50 result is recorded as “Not Active”.

Take `COc1cc2c(cc1OC)[C@H](c1cccc(-c3cccc([N+](=O)[O-])c3)n1)N(C(=O)N1CCc3cc(OC)c(OC)cc3[C@@H]1c1cccc(-c3cccc([N+](=O)[O-])c3)n1)CC2` (racemic): the 50% effective concentration (EC50) entry is “Not Active”.

`COc1cc2c(cc1OC)[C@H](c1cccc([N+](=O)[O-])c1)N(C(=O)N1CCc3cc(OC)c(OC)cc3[C@@H]1c1cccc([N+](=O)[O-])c1)CC2` (racemic): the EC50 result is “Not Active”.

Consider `COc1cc(C[C@@H]2NC(=O)[C@H](Cc3cc(OC)c(OC)c(C)c3OC)NC2=O)c(OC)c(C)c1OC` (racemic), for which the EC50 result is “Not Active”.

In the case of `COc1c(C)c(OC)c(OC)c2c1C[C@H]1C(=O)N3[C@@H](Cc4c(OC)c(C)c(OC)c(OC)c4[C@@H]3/C=C/c3ccccc3)C(=O)N1[C@H]2/C=C/c1ccccc1` (racemic), the EC50 entry is listed as “Not Active”.

`COc1cc2c(cc1OC)C(c1ccc(Cl)cc1)NCC2` (racemic): the EC50 entry is given as “Not Active”.

Still in this data set, the particulars now being: read-out: EC50.
`COc1cc2c(cc1OC)[C@H](c1ccc([N+](=O)[O-])cc1)N(C(=O)N1CCc3cc(OC)c(OC)cc3[C@@H]1c1ccc([N+](=O)[O-])cc1)CC2` (racemic): the EC50 is 14.2 µM.

Turning to `COc1cc(C[C@@H]2NC(=O)[C@@H]3Cc4c(OC)c(C)c(OC)c(OC)c4[C@H](/C=C/c4ccccc4)N3C2=O)c(OC)c(C)c1OC` (racemic), the EC50 is 20.8 µM.

The target in a further data set is Transient receptor potential cation channel subfamily M member 8 (Rattus norvegicus) (UniProt Q8R455). Briefly: Agonist activity at recombinant rat TRPM8 expressed in HEK293 cells assessed as increase in intracellular calcium accumulation by Fluo-4-AM probe-based spectrofluorimetric assay relative to ionomycin. The class given is cell-based.
Sequence of Transient receptor potential cation channel subfamily M member 8 (Rattus norvegicus) (Q8R455 whole entry, looked up): as the sequence (Q8R455 whole entry) above
Details: not given
In short, it runs like this: as §1
`COc1cc2c(cc1OC)[C@H](c1ccc([N+](=O)[O-])cc1)N(C(=O)N1CCc3cc(OC)c(OC)cc3[C@@H]1c1ccc([N+](=O)[O-])cc1)CC2` (racemic): the Activity worked out at 22.7%.

As to `COc1cc(C[C@@H]2NC(=O)[C@@H]3Cc4c(OC)c(C)c(OC)c(OC)c4[C@H](/C=C/c4ccccc4)N3C2=O)c(OC)c(C)c1OC` (racemic), the Activity was 26.6%.

A further data set has the same target. Briefly: Agonist activity at recombinant rat TRPM8 expressed in HEK293 cells assessed as increase in intracellular calcium accumulation up to 10 uM by Fluo-4-AM probe-based spectrofluorimetric assay.
Details: not given
It counts as cell-based. In short, it runs like this:
as §1
Turning to `COc1cc2c(cc1OC)[C@H](c1ccc([N+](=O)[O-])cc1)N(C(=O)N1CCc3cc(OC)c(OC)cc3[C@@H]1c1ccc([N+](=O)[O-])cc1)CC2` (racemic), the result was inactive.

Take `COc1cc(C[C@@H]2NC(=O)[C@@H]3Cc4c(OC)c(C)c(OC)c(OC)c4[C@H](/C=C/c4ccccc4)N3C2=O)c(OC)c(C)c1OC` (racemic): the outcome was inactive.

Tested on in another data set: not listed separately
Briefly: in vitro. The following applies: C57BL/6, mouse, liver microsomes. On the technique in general: Microsomes from liver hold many membrane-bound enzymes, among them those of drug oxidation.
One may read the CLint scaled as a measure of how fast metabolising enzymes remove a compound, apart from limits set by blood flow. High values mean faster metabolism, low ones greater metabolic stability. As for `COc1cc2c(cc1OC)[C@H](c1ccc(C(F)(F)F)cc1)N(C(=O)N1CCc3cc(OC)c(OC)cc3[C@@H]1c1ccc(C(F)(F)F)cc1)CC2` (racemic), the CLint scaled at 1 h, 3 µM is 10.1 mL/min/kg.

`COc1cc2c(cc1OC)[C@H](c1ccc(Br)cc1)N(C(=O)N1CCc3cc(OC)c(OC)cc3[C@@H]1c1ccc(Br)cc1)CC2` (racemic): the CLint scaled at 1 h, 3 µM came to 19.1 mL/min/kg.

`COc1cc2c(cc1OC)[C@H](c1ccccc1Cl)N(C(=O)N1CCc3cc(OC)c(OC)cc3[C@@H]1c1ccccc1Cl)CC2` (racemic) displayed a CLint scaled at 1 h, 3 µM of 52.9 mL/min/kg.
